The list is not random: actives were taken first. Their share in the collection is about 1.9%.
Ins promoter up – MIN6 insulin promoter up-regulation; z-score at 5 µM; 190,000 compounds, 0.3% hits; MIN6 insulin promoter-GFP reporter, high-content imaging; active compounds read high;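 active = z-score above 3 at 5 µM with at least 500 cells counted in the well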
Autophagy mod – autophagy modulation, high-content screen. MEF GFP-LC3 puncta imaging; test concentration mostly 10 µM. AID 463193. calls only at 10 µM (by protocol). 190,000 compounds, 0.98% hits;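 active = percentage of spot-positive cells more than 3 SD above its plate mean, without a fluorescence outlier flag or 80% toxicity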
b-catenin transl – beta-catenin nuclear translocation modulation | HeLa beta-catenin nuclear translocation, immunofluorescence imaging | nuclear translocation activity, % at 5 µM | 190,000 compounds, 0.3% hits;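 active = nuclear translocation activity above 50% at 5 µM, with a well cell count of 50 or more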;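 also: per-cell ratio of nuclear to cytoplasmic median beta-catenin stain intensity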
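Test system: human HeLa cells, endogenous beta-catenin. Times: 24 h compound exposure, 37°C. Measured by: beta-catenin immunofluorescence imaging with DAPI.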
MT stabilize HCS – microtubule stabilization, imaging screen. HeLa tubulin immunostaining HCS, 24 h; share of cells brighter than vehicle mean+2SD. % tubulin-high responders, % at 10 µM. 200,000 compounds, 0.83% hits;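 active = plate Z-score above 3 for both tubulin-high and condensed-nucleus cell shares, with cell loss under 80%, at 10 µM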;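 also: anti alpha tubulin signal scored within the nucleus-defined area of each cell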
A number is an active result; . = inactive; / = not tested or not shown; + = active, no number.

SMILES	Ins promoter up	Autophagy mod	b-catenin transl	MT stabilize HCS
CCOC(=O)C1=c2/c(=C/c3ccncc3)c(N)c(C(=O)OC)n2C(=O)C(c2ccncc2)S1 (stereo not drawn)	.	.	.	.
O=c1cc(-c2cccc(Br)c2)oc2cccc(O)c12	.	/	.	/
Cc1cc(C(F)(F)F)c(C#N)c(SCC(=O)Nc2nc3cc(Br)ccc3s2)n1	/	+	.	.
O=C(NCc1cccs1)C1CCCN(S(=O)(=O)c2cnc[nH]2)C1 (stereo not drawn)	.	+	/	.
C=C(C)COc1ccc(-c2[nH]ncc2-c2ccc(Br)cc2)c(O)c1	.	.	.	18.6
O=C(CC1(O)C(=O)N(C/C=C/c2ccccc2)c2ccccc21)c1ccccn1 (stereo not drawn)	.	+	.	.
Cc1ccc2nc(C)c(C(=O)N/N=C/c3cccc([N+](=O)[O-])c3)cc2c1	.	.	/	.
O=C(c1ccccc1)N1CCN2C(=O)c3ccccc3C12c1ccc(Cl)cc1 (stereo not drawn)	.	+	.	.
O=C(NC1CCN(C(=O)N2c3ccccc3Sc3ccccc32)CC1)c1ccco1	.	+	.	13.3
Cc1onc(-c2ccccc2)c1C(=O)N1CCCN(C(=O)c2c(-c3ccccc3)noc2C)CC1	/	.	/	.
Cc1ccc(S(=O)(=O)Oc2ccccc2/C=N/NC(N)=S)cc1	.	+	.	.
Cc1ccc(-c2nc(C=Nc3ccc(O)cc3)c(O)o2)cc1	.	.	.	.
Cc1cc(C)cc(N=c2c([N+](=O)[O-])nn(-c3cccc(Cl)c3)n2O)c1	.	+	/	.
CC(=O)n1cc([C@H]2C=C(C(=O)N3CCN(Cc4ccc5c(c4)OCO5)CC3)O[C@@H](OCCCCO)C2)c2ccccc21	.	.	.	.
NNC(=O)CSc1cccc2cccnc12	.	.	.	.
Cc1ccc(-c2c[nH]c(=S)n2-c2ccccc2F)cc1	.	.	.	.
CCCCSc1nc(C)nc2c1c(=O)n(C)c(=O)n2C	/	.	.	.
CCOc1nc(NC(=O)NS(=O)(=O)Oc2ccccc2Cl)nc(-c2ccccc2)n1	/	.	.	.
Cc1ccc2[nH]c(-c3cccc(F)c3)cc(=O)c2c1	.	.	/	26.7
O=C(O)CNS(=O)(=O)c1ccc2c(c1)CCCC2	.	.	.	.
O=C(c1ccco1)N1c2ccccc2Sc2ccccc21	.	.	.	.
S=C(NCCc1cnc[nH]1)NC1CCCC1	.	.	.	.
COC(=O)c1ccc(Oc2nc(C)cc(Oc3ccccc3)n2)cc1	/	.	.	.
CCOC(=O)c1sc2nc(CSc3ccccc3)nc(N3CCCN(C)CC3)c2c1C	.	+	.	.
O=[N+]([O-])c1ccc(CSc2nnc(Cc3ccccc3)n2-c2ccc(F)cc2)cc1	.	+	.	.
SMILES	Ins promoter up	Autophagy mod	b-catenin transl	MT stabilize HCS
Fc1ccc(-c2cn3cc(C(F)(F)F)cc(Cl)c3n2)cc1	.	.	.	.
CCOC(=O)c1c(C)[nH]c(C(=O)N/N=C/c2ccc(Br)cc2)c1C	.	.	121	.
COc1ccc(NC(=O)c2ccccc2-c2ccccc2)c(C)c1	.	.	.	.
CC(=O)c1cccc(Nc2cc(C)nc3c(C)cc(C)cc23)c1	.	.	.	.
O=C(c1cccs1)N1N=C(c2ccccc2)CC1c1ccccc1O (stereo not drawn)	.	.	.	.
O=C(C1CCN(Cc2ccc(F)cc2)CC1)N1CCN(C/C=C/c2ccccc2)CC1	.	.	.	.
COc1ccc(CNC(=O)COC(=O)c2ccco2)cc1	.	.	.	.
Cc1nc2c(C)cccc2cc1C(=O)N/N=C/c1cccc([N+](=O)[O-])c1	.	.	.	20.3
COc1ccc(OC)c(Nc2cc(C)nc3nc(C)nn23)c1	.	.	.	16
O=S(=O)(c1cccc(-c2n[nH]c(=S)n2C2CCCC2)c1)N1CCOCC1	.	.	.	.
N#CC1=C(N)C(C#N)(C#N)[C@H](c2c(F)cccc2F)[C@H]2CC3(CC=C12)OCCO3	.	.	.	25.5
CC(=O)Nc1ccc(C(=O)OCC(=O)NCc2ccc(Cl)cc2)cc1	.	.	50.5	31.9
O=C(CSc1nc(-c2ccccc2)c(-c2ccccc2)[nH]1)NCc1ccco1	/	.	/	.
COc1ccc(NC(=S)NC(NC(=O)c2cccc(C)c2)C(Cl)(Cl)Cl)c([N+](=O)[O-])c1 (stereo not drawn)	/	+	.	.
CC(=O)N1CCN(Cc2nc3cc(NC(=O)c4ccccc4)ccc3n2C)CC1	3.4	.	.	.
COc1ccccc1S(=O)(=O)Cc1ccc(C(=O)N2CCN(c3cccc(Cl)c3)CC2)o1	.	.	.	47.6
CCCCN(CC)S(=O)(=O)c1ccc(C(=O)N(CCCN(C)C)c2nc3cc(C)cc(C)c3s2)cc1	.	+	.	.

Screens: PubChem, several laboratories
